Test results published in ChEMBL document CHEMBL3992509, “Discovery of a Highly Potent, Selective, and Metabolically Stable Inhibitor of Receptor-Interacting Protein 1 (RIP1) for the Treatment of Systemic Inflammatory Response Syndrome” (J Med Chem, 2017).
Calls of active or inactive are those of the source. The calls are words filed in the database; no cut-off is given here.

Legend:
Mus musculus [1] = assay: Protection against TNFalpha-induced multiorgan damage in C57BL/6J mouse assessed as inhibition of TNFalpha-induced increase in IL-6 level at 0.3 to 3 mg/kg, ip pretreated for 17 mins followed by TNFalpha injection and subsequent compound treatment once in every 12 hrs measured after 12 hrs; assay type: functional, organism-based
Method in brief: (§1)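 C57BL/6 mice given 4 μg mTNFα (~0.18 mg/kg) IV. Compound 0.3, 1, 3 mg/kg IP 17 min before and then every 12 h; vehicle controls. Blood taken 12 h and 24 h after TNFα. Assays: IL-6 and IL-1β; serum LDH, CK, AST, creatinine, BUN, amylase.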

[2] = Bioavailability in C57BL/6J mouse at 10 mg/kg, ip by LC-MS/MS analysis; assay type: ADME, organism-based; details: in vivo
Method in brief: (§2)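 C57BL/6 mice (n = 3) dosed IV, IP or PO; blood sampled by eye puncture at various time points; plasma levels by LC-MS/MS; parameters from individual animal data by non-compartmental analysis.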

[3] = Half life in C57BL/6J mouse at 2 mg/kg, iv by LC-MS/MS analysis; assay type: ADME, organism-based; details: in vivo; method in brief: as §2
Cytochrome P450 1A2 = target: T1, Cytochrome P450 1A2 (Homo sapiens, UniProt P05177); assay: Inhibition of CYP1A2 (unknown origin); assay type: ADME
T1 sequence (P05177 whole entry): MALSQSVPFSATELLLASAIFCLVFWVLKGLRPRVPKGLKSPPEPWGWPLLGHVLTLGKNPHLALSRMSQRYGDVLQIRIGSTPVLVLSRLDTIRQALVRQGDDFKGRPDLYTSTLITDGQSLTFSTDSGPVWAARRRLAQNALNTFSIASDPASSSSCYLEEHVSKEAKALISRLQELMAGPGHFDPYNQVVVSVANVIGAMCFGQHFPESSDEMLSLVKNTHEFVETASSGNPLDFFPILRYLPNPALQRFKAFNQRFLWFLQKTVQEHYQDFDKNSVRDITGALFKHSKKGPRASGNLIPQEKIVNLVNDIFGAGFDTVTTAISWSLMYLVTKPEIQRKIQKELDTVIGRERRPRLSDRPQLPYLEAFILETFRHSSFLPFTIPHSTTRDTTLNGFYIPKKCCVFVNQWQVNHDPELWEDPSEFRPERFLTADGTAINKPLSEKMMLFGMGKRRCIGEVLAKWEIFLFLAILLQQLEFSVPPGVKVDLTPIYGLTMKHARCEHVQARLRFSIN

Mus musculus [4] = assay: Protection against TNFalpha-induced multiorgan damage in C57BL/6J mouse assessed as serum CK-MB level at 0.3 to 3 mg/kg, ip pretreated for 17 mins followed by TNFalpha injection and subsequent compound treatment once in every 12 hrs measured 24 hrs post TNFalpha injection; assay type: functional, organism-based; method in brief: as §1
Cytochrome P450 3A4 = Cytochrome P450 3A4 (Homo sapiens, UniProt P08684); assay: Inhibition of CYP3A4 (unknown origin); assay type: ADME
Sequence of Cytochrome P450 3A4 (P08684 whole entry): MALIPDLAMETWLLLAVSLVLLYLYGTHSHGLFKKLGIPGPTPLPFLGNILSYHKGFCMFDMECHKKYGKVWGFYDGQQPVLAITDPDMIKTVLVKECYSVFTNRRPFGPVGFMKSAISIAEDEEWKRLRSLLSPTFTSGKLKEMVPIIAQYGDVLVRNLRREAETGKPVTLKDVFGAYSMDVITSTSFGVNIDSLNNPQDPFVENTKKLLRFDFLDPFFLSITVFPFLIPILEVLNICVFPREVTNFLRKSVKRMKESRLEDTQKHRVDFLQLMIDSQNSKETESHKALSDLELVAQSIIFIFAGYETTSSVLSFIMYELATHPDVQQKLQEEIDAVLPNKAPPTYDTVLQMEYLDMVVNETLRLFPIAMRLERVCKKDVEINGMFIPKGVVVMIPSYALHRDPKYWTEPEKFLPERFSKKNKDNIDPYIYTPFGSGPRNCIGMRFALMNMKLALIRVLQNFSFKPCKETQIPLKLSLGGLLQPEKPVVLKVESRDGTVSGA

[5] = Half life in human liver microsomes in presence of NADPH by LC-MS/MS analysis; assay type: ADME, microsome
[6] = Apparent permeability from apical to basolateral side in MDCK cells harboring MDR1; assay type: ADME, cell-based, Canis lupus familiaris; details: dog
Method in brief: (§3)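 Permeability measured in MDCK-MDR1 cell monolayers in both directions, apical-to-basolateral and basolateral-to-apical; efflux ratio derived from the two Papp values.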

Cytochrome P450 2C19 = Cytochrome P450 2C19 (Homo sapiens, UniProt P33261); assay: Inhibition of CYP2C19 (unknown origin); assay type: ADME
Sequence of Cytochrome P450 2C19 (P33261 whole entry): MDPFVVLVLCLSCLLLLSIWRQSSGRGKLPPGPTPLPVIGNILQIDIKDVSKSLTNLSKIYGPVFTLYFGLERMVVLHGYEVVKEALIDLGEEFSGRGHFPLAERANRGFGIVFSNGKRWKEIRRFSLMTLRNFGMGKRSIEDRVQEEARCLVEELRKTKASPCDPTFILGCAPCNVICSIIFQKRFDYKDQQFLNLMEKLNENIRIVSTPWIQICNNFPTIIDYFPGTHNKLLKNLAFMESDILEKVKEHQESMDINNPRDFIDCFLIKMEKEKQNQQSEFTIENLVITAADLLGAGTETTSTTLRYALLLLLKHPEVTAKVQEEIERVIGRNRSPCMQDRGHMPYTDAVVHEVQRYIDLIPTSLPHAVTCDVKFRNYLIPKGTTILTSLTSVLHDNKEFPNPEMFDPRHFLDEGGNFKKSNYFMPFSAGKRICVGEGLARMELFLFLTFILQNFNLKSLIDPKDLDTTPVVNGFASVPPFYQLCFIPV

Mus musculus [7] = assay: Protection against TNFalpha-induced multiorgan damage in C57BL/6J mouse assessed as serum LDH level at 0.3 to 3 mg/kg, ip pretreated for 17 mins followed by TNFalpha injection and subsequent compound treatment once in every 12 hrs measured 24 hrs post TNFalpha injection; assay type: functional, organism-based; method in brief: as §1
Mus musculus [8] = assay: Protection against TNFalpha-induced multiorgan damage in C57BL/6J mouse assessed as serum amylase level at 0.3 to 3 mg/kg, ip pretreated for 17 mins followed by TNFalpha injection and subsequent compound treatment once in every 12 hrs measured 24 hrs post TNFalpha injection; assay type: functional, organism-based; method in brief: as §1
Mus musculus [9] = assay: Protection against TNFalpha-induced multiorgan damage in C57BL/6J mouse assessed as blood urea nitrogen level at 0.3 to 3 mg/kg, ip pretreated for 17 mins followed by TNFalpha injection and subsequent compound treatment once in every 12 hrs measured 24 hrs post TNFalpha injection; assay type: functional, organism-based; method in brief: as §1
[10] = Intrinsic clearance in human liver microsomes assessed per mg protein in presence of NADPH by LC-MS/MS analysis; assay type: ADME, microsome; details: read-out: CLH
[11] = target: Receptor-interacting serine/threonine-protein kinase 3 (Homo sapiens) (UniProt Q9Y572); assay: Inhibition of TNFalpha/z-VAD-FMK-induced RIP3 phosphorylation at Ser-227 residue in human HT-29 cells by Western blot method; assay type: cell-based
Sequence of Receptor-interacting serine/threonine-protein kinase 3 (Homo sapiens) (Q9Y572 whole entry, looked up): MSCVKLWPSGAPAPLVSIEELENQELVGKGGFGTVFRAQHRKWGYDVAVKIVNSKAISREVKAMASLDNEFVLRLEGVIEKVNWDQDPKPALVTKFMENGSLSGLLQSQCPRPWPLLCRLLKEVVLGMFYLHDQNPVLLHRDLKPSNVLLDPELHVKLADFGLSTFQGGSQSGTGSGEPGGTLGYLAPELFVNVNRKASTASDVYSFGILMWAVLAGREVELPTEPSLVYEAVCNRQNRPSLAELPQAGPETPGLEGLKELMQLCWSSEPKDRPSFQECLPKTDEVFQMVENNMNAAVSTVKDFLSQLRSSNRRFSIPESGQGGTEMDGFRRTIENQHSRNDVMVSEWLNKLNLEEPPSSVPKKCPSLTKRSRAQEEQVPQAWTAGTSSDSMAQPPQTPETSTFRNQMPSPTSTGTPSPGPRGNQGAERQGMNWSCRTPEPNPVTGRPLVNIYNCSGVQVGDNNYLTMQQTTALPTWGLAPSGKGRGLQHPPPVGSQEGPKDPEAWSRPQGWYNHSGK

[12] = target: Receptor-interacting serine/threonine-protein kinase 3 (Homo sapiens) (UniProt Q9Y572); assay: Inhibition of full length recombinant human N-terminal GST-tagged RIP3 expressed in baculovirus infected sf9 cells at 10 uM using MBP as substrate preincubated for 15 mins followed by MBP/ATP mixture addition measured after 90 mins by ADP-Glo kinase assay
[13] = Apparent permeability from basolateral to apical side in MDCK cells harboring MDR1; assay type: ADME, cell-based, Canis lupus familiaris; details: dog; method in brief: as §3
[14] = Half life in mouse liver microsomes in presence of NADPH by LC-MS/MS analysis; assay type: ADME, microsome
Mus musculus [15] = assay: Protection against TNFalpha-induced myocardium damage in C57BL/6J mouse at 0.3 to 3 mg/kg, ip pretreated for 17 mins followed by TNFalpha injection and subsequent compound treatment once in every 12 hrs measured 24 hrs post TNFalpha injection by hematoxylin and eosin staining based assay; assay type: functional, organism-based
Method in brief: (§4)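 Mice given mTNFα IV; compound 0.3, 1, 3 mg/kg IP 17 min before and every 12 h. Killed 24 h post-TNFα. Organs fixed 24 h in 10% neutral buffered formalin, paraffin-embedded, 5-μm sections, H&E stained; ×200, at least three mice each.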

[16] = Intrinsic clearance in mouse liver microsomes assessed per mg protein in presence of NADPH by LC-MS/MS analysis; assay type: ADME, microsome; details: read-out: CLH
Mus musculus [17] = assay: Protection against TNFalpha-induced kidney damage in C57BL/6J mouse at 0.3 to 3 mg/kg, ip pretreated for 17 mins followed by TNFalpha injection and subsequent compound treatment once in every 12 hrs measured 24 hrs post TNFalpha injection by hematoxylin and eosin staining based assay; assay type: functional, organism-based; method in brief: as §4
Mus musculus [18] = assay: Protection against TNFalpha-induced mortality in ip dosed C57BL/6J mouse assessed as increase in survival rate pretreated for 17 mins followed by TNFalpha injection and subsequent compound treatment once in every 12 hrs measured every 30 mins up to 60 hrs post TNFalpha injection during compound dosing; assay type: functional, organism-based
Method in brief: (§5)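 C57BL/6 mice, 6-8 weeks, ~20 g, randomized (n = 6~10). Given 5.5 μg mTNFα (~0.25 mg/kg) IV in endotoxin-free PBS, 0.2 mL. Compound IP 17 min before TNFα: either once at 6 mg/kg or […], 1, 3 mg/kg then every 12 h; vehicle controls. Survival checked every 30 min to 60 h.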

Mus musculus [19] = assay: Protection against TNFalpha-induced mortality in ip dosed C57BL/6J mouse assessed as increase in survival rate administered as single dose 17 mins before TNFalpha injection measured every 30 mins up to 60 hrs post TNFalpha injection; assay type: functional, organism-based; method in brief: as §5
[20] = target: Voltage-gated inwardly rectifying potassium channel KCNH2 (Homo sapiens, UniProt Q12809); assay: Inhibition of human ERG at 30 uM by manual patch clamp method
Sequence of Voltage-gated inwardly rectifying potassium channel KCNH2 (Q12809 whole entry): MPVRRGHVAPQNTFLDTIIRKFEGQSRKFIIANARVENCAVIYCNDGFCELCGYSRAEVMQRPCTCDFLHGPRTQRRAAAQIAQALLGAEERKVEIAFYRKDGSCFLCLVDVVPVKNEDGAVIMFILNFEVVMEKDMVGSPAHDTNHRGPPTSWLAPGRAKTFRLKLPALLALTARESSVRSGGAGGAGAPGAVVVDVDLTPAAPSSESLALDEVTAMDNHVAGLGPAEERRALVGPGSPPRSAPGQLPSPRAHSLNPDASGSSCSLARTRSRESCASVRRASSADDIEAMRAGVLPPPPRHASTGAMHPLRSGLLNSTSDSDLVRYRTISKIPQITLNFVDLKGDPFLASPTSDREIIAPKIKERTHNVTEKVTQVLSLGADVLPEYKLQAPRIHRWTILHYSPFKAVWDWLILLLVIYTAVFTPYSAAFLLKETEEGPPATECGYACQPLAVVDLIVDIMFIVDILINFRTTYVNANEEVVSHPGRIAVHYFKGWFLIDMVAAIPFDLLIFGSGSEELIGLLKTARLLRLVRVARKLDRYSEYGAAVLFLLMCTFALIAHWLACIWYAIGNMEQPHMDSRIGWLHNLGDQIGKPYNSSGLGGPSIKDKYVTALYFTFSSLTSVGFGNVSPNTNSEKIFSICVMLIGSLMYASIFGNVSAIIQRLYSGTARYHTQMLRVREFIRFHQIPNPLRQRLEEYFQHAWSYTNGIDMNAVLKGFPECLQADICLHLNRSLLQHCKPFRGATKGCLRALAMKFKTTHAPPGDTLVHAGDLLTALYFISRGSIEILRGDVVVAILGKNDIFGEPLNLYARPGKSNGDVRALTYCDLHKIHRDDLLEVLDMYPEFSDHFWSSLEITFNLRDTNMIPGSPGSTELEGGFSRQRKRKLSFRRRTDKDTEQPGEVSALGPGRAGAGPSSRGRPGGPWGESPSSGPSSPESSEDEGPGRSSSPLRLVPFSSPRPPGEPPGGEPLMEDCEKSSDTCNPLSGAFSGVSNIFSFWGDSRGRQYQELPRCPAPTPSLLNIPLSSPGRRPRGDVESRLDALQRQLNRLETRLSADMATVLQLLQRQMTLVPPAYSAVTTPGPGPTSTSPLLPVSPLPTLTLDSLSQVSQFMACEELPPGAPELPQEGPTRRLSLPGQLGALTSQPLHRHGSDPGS
Method in brief: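 Manual patch clamp on hERG channel, tested up to 30 μM.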

CCC(C)(C)C(=O)N(O)Cc1ccccc1
inhibition (Mus musculus [1]): Active
bioavailability [2]: 100%
half-life [3]: 3.1 h
IC50 (Cytochrome P450 1A2): > 50 µM
Activity (Mus musculus [4]): Active
IC50 (Cytochrome P450 3A4): > 3.5 µM
half-life [5]: 2.13 h
Papp A→B [6]: > 30 ×10⁻⁶ cm/s
IC50 (Cytochrome P450 2C19): > 50 µM
Activity (Mus musculus [7]): Active
Activity (Mus musculus [8]): Active
Activity (Mus musculus [9]): Active
microsomal CLint [10]: 5.4 µL/min/mg
inhibition [11]: Active
inhibition [12]: inactive
Papp B→A [13]: > 30 ×10⁻⁶ cm/s
half-life [14]: 0.592 h
Activity (Mus musculus [15]): Active
microsomal CLint [16]: 19.5 µL/min/mg
Activity (Mus musculus [17]): Active
Activity (Mus musculus [18]): Dose-dependent effect
Activity (Mus musculus [19]): Dose-dependent effect
inhibition (INH) [20]: Not Active
